Measurements from ChEMBL document CHEMBL2331466, “Neolignanamides, lignanamides, and other phenolic compounds from the root bark of Lycium chinense” (J Nat Prod, 2013).

How the values were obtained:
[1] = Antioxidant activity assessed as inhibition of xanthine-xanthine oxidase generated superoxide anion radical production by NBT reduction assay; assay type: functional
Summary of the method: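 Superoxide produced by xanthine/xanthine oxidase. Final reaction contained xanthine 40 μM, xanthine oxidase 0.05 unit/mL, NBT 50 μM (in 20 mM phosphate buffer, pH 7.4) and graded sample concentrations. Incubated 37 °C for 20 min after adding enzyme. Absorbance read at 560 nm against blanks. Values are means of triplicate determinations.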

[2] = tested on: Radical scavenging activity; assay: Antioxidant activity assessed as DPPH radical scavenging activity after 30 mins; assay type: functional
Summary of the method: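 Test samples at 5−100 μg/mL (120 μL) combined with 30 μL of 0.75 mM DPPH in MeOH, in triplicate. Shaken in the dark at room temperature for 30 min, then absorbance read at 517 nm. Scavenging (%) = (1 − As/A0) × 100. IC50 is the concentration giving 50% DPPH inhibition. Trolox (5−100 μM) served as positive control.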

**Q.** Which results are given for `O=C(/C=C/c1ccc(O)c(O)c1)NCCc1ccc(O)cc1`?
**A.** IC50 [1]: 44.1 µM; IC50 [2]: 47.6 µM

**Q.** For `O=C(CCc1ccc(O)c(O)c1)NCCc1ccc(O)cc1`, which IC50 [1] is on record?
**A.** 30.2 µM

**Q.** What about the IC50 [2] of the same compound?
**A.** 61.2 µM

**Q.** With `COc1cc(/C=C\C(=O)NCC(O)c2ccc(O)cc2)ccc1O` (stereo not given) as the compound, how does the IC50 [1] read?
**A.** 22.2 µM

**Q.** What about the IC50 [2] of the same compound?
**A.** 61.2 µM

**Q.** Which IC50 [1] does the source give for `COc1cc2c(c(OC)c1O)C(c1ccc(O)c(O)c1)C(C(=O)NCCc1ccc(O)cc1)C(C(=O)NCCc1ccc(O)cc1)=C2` (stereo not given) here?
**A.** 50.1 µM

**Q.** And the IC50 [2]?
**A.** 46.5 µM

**Q.** Which IC50 [1] does the source give for `COc1ccc(/C=C/C(=O)NCCc2ccc(O)cc2)cc1O` here?
**A.** 48.8 µM

**Q.** And the IC50 [2]?
**A.** 67.7 µM

**Q.** Which IC50 [1] does the source give for `COc1cc(/C=C(/C(=O)NCCCCNC(C)=O)c2cc(O)c(O)cc2CCC(=O)NCCc2ccc(O)cc2)ccc1O` here?
**A.** 56.5 µM

**Q.** What about the IC50 [2] of the same compound?
**A.** 65.2 µM

**Q.** With `COc1cc(/C=C(/C(=O)NCCCCNC(C)=O)c2cc(O)c(O)cc2CCC(=O)NCCc2ccc(O)cc2)cc(OC)c1O` as the compound, how does the IC50 [1] read?
**A.** 52.7 µM

**Q.** And the IC50 [2]?
**A.** 64.7 µM

**Q.** Which results are given for `COc1cc(/C=C(/C(=O)NCCc2ccc(O)cc2)c2cc(O)c(O)cc2CCC(=O)NCCc2ccc(O)cc2)cc(OC)c1O`?
**A.** IC50 [1]: 49.9 µM; IC50 [2]: 57.1 µM

**Q.** What does the source list for `COc1cc([C@H]2Oc3ccc(/C=C/C(=O)NCCc4ccc(O)cc4)cc3O[C@@H]2CO)ccc1O` (relative stereo)?
**A.** IC50 [1]: 44.4 µM; IC50 [2]: 55.2 µM

**Q.** Which IC50 [1] does the source give for `COc1cc2c(c(OC)c1O)[C@H](c1ccc(O)c(O)c1)[C@@H](C(=O)NCCc1ccc(O)cc1)C(C(=O)NCCCCNC(C)=O)=C2` (relative stereo) here?
**A.** 58 µM

**Q.** What about the IC50 [2] of the same compound?
**A.** 67 µM

**Q.** With `COc1cc(O)cc([C@H]2Oc3ccc(/C=C\C(=O)NCCc4ccc(O)cc4)cc3O[C@@H]2C(=O)NCCc2ccc(O)cc2)c1` (relative stereo) as the compound, how does the IC50 [1] read?
**A.** 44.1 µM

**Q.** What about the IC50 [2] of the same compound?
**A.** 48.2 µM

**Q.** For `COc1cc(O)cc([C@H]2Oc3ccc(/C=C/C(=O)NCCc4ccc(O)cc4)cc3O[C@@H]2C(=O)NCCc2ccc(O)cc2)c1` (relative stereo), which IC50 [1] is on record?
**A.** 46.4 µM

**Q.** What about the IC50 [2] of the same compound?
**A.** 49.8 µM

**Q.** With `COc1cc([C@H]2Oc3ccc(/C=C\C(=O)NCCc4ccc(O)cc4)cc3O[C@@H]2CO)ccc1O` (relative stereo) as the compound, how does the IC50 [1] read?
**A.** 49.9 µM

**Q.** What about the IC50 [2] of the same compound?
**A.** 54.1 µM

**Q.** Which IC50 [1] does the source give for `O=C(/C=C/c1ccc(O)cc1)NCCc1ccc(O)cc1` [N-P-COUMAROYL TYRAMINE] here?
**A.** 52.6 µM

**Q.** What about the IC50 [2] of the same compound?
**A.** 63.5 µM

**Q.** With `Cc1c(C)c2c(c(C)c1O)CCC(C)(C(=O)O)O2` (stereo not given) [TROLOX] as the compound, how does the IC50 [1] read?
**A.** 27.2 µM

**Q.** And the IC50 [2]?
**A.** 33.5 µM
